Shown is part of a subset that was picked to be rich in hits.
Biofilm kill mix: clotrimazole potentiators killing C. albicans biofilm, primary screen, 4-compound mixtures; C. albicans biofilm persisters + clotrimazole, fluorescence viability; primary screen in compound mixtures of four per well; inhibition, % at 7.6 µM; hit rate 0.02% among 120,000;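 active means inhibition above 30.3% in the primary screen of four-compound pools, then above 30% when the compound was retested; inconclusive means passed the primary limit but could not be retested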;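 further: compounds exposed to preformed 24 h biofilms for 48 h; 0% = untreated biofilm control and 100% = clotrimazole plus chlorhexidine kill blank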
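Incubation: 24 h biofilm formation, then 48 h compound exposure, 37 °C | Material: C. albicans biofilms | Buffer or medium: RPMI/MOPS medium, pH 7.0 | Measured by: 2-h Alamar Blue fluorescence, 535/590 nm excitation/emission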
ROMK mod: ROMK potassium channel modulators, primary screen, cell-based, thallium flux, MLSMR library; ATP-sensitive inward rectifier potassium channel 1 (Homo sapiens), P48048; Tet-inducible ROMK, thallium flux fluorescence; actives lie on both sides; B-score at 10 µM; hit rate 2% among 130,000; AID 1918, 2009;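 active means signal ratio slope over the read window, or its plate-corrected B-score, at least 3 SD from the plate mean, either direction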;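 further: B-score of the F/F0 ratio slope over 7 to 12 s after thallium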
Target sequence (P48048 whole entry, looked up): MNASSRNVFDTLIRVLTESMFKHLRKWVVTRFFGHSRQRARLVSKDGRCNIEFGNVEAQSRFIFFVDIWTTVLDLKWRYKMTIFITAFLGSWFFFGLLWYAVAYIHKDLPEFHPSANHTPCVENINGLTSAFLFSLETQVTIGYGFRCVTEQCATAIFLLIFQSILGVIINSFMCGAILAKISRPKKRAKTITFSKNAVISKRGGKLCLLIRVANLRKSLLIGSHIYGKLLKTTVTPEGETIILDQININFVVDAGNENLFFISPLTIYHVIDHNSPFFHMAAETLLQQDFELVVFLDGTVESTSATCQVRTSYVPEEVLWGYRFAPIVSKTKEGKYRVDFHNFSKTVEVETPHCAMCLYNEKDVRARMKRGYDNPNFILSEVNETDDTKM
Pf gametocyte: late stage P. falciparum gametocyte viability inhibitors, primary screen, ATP luminescence, HTS; P. falciparum stage V gametocytes, 24 h; inhibition, % at 10.9 µM; hit rate 0.065% among 150,000;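 active means inhibition above the mean plus 3 SD of compounds within the control limits, set per campaign, cut at about 38% in these data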;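 further: 0% = DMSO wells and 100% = medium only without gametocytes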
ROMK hit retest: ROMK channel modulator hit retest, confirmation, cell-based, thallium flux, duplicate, resupplied hits | shares compounds with ROMK mod | fluorescence ratio; stronger effect = lower value | normalized thallium flux (F/F0 slope) at 10 µM | hit rate 54% among 3,000 | AID 1917, 2009;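 active means Flux at 10 µM at least 3 SD below or above vehicle control mean in one or both replicates; inconclusive means no clear call, values can overlap the other calls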
Active calls of the source: *; ? = inconclusive; / = no result shown.

SMILES | Biofilm kill mix | ROMK mod | Pf gametocyte | ROMK hit retest
C=CCN=c1scc(-c2ccco2)n1/N=C/c1ccc(O)c(O)c1O | 1 | / | -12 | /
CC(=O)Nc1ccc(NC(=O)c2ccc(C)c(S(=O)(=O)Nc3cccc(C)c3)c2)cc1 | 1 | -0.49 | / | /
COc1ccc(Cn2nc(-c3ccccc3)c(N3CCCCC3)cc2=O)cc1 | -8 | -4.4* | / | ?
CCC(CO)Oc1cc(NC(=O)c2ccc(C)cc2)c2ncn(C(C)C)c2c1 (centres undefined) | / | / | 29 | /
CN(CCCC(=O)O)c1ccc(N=Nc2ccc([N+](=O)[O-])cc2)cc1 | / | / | -33 | /
Cc1ccc2[nH]c(=O)c(COC(=O)C3CCCCC3)cc2c1 | 9 | / | 1 | /
COc1cc(/C=C(\C#N)C(=O)c2c[nH]c3ccccc23)cc(OC)c1O | 9 | -5.6* | / | 0.041*
Cc1cccc(C(=O)NC(=S)NNC(=O)c2cccs2)c1 | 11 | / | / | /
CCN1/C(=C/c2ccc3ccccc3[n+]2CC)C=Cc2ccccc21 | / | -4.7* | / | 0.038*
COc1ccc(CCNC(=O)c2ccc(-c3ccc([N+](=O)[O-])cc3Cl)o2)cc1 | 4 | -0.022 | 13 | /
COc1cc(NC(=S)N2CCc3ccccc3C2)cc(OC)c1 | 13 | -0.0012 | 0 | /
COc1cccc(-n2c(O)c(C=NCc3ccccn3)c3ccccc3c2=O)c1 | 18 | 0.31 | -12 | /
Cc1ccc(S(=O)(=O)N2CCC(=O)N(C(COCc3cccc(C)c3)Cc3ccccc3)CC2)cc1 (centres undefined) | 1 | -1.7 | 1 | /
Cc1sc2nc(COC(=O)c3cccc(OC(F)F)c3)[nH]c(=O)c2c1C | -7 | / | 4 | /
COc1ccc(OC)c(C2C3CN(C(C)C)CC=C3C(C#N)=C(N)C2(C#N)C#N)c1 (centres undefined) | / | -0.96 | / | /
N=c1c2c(-c3ccccc3)c(-c3ccccc3)n(Cc3ccco3)c2ncn1CCCN1CCOCC1 | 9 | -2.8* | -1 | 0.049*
CC(C)(C)NCC(O)COc1c(F)cc(Br)cc1F (centres undefined) | / | -1.5 | -4 | /
C=CCNC(=O)C1CCN(c2ccc(S(=O)(=O)N3CCOCC3)cc2[N+](=O)[O-])CC1 | 10 | -0.13 | -6 | /
Cc1cc(/C=C2\SC(=S)NC2=O)c(C)n1-c1ccccc1 | 24 | / | 0 | /
CCCn1c(=O)c2c(C(=O)OCC)cc(-c3ccco3)nc2n(CCC)c1=O | / | -3.8* | / | 0.064*
CS(=O)(=O)c1ccc(SCC(=O)NC2CCS(=O)(=O)C2)c([N+](=O)[O-])c1 (centres undefined) | 30 | 0 | -3 | /
NC1=NC[C@H](CC2CCCCC2)N1CCc1cc(C(F)(F)F)cc(C(F)(F)F)c1 | 14 | / | -13 | 0.05*
COc1ccc(CS(=O)(=O)/C(Cl)=C(/Cl)C(=O)Nc2ccc(OC)nc2)cc1 | / | -2.8* | / | ?
N=c1c2c(-c3ccccc3)c(-c3ccccc3)oc2ncn1CCN1CCOCC1 | / | -1.5 | / | /
OCCNCCCOc1ccc(Cl)cc1Br | / | / | -15 | /
SMILES | Biofilm kill mix | ROMK mod | Pf gametocyte | ROMK hit retest
COc1ccc(C2=CN3CCCCC3CC2=O)cc1OC (centres undefined) | / | / | 12 | /
Cc1nc2nc(-c3ccc(Cl)cc3)cn2nc1C | / | -0.26 | -1 | /
CCC(=O)Oc1ccc2c(c1)O/C(=C\c1ccco1)C2=O | 13 | -7.4* | 20 | 0.051*
CCc1c(C)nc2ncnn2c1N1CCC(C(=O)NCc2cccc(OC)c2)CC1 | / | / | 16 | /
COc1ccc(OCC(=O)Nc2ccccc2C(=O)N2CCOCC2)cc1 | 19 | 3* | -26 | 0.08
CC(=O)Nc1ccc(NC(=O)c2ccnn2C)cc1 | / | / | 29 | /
O=C(NCCCNC(=O)c1ccc(F)cc1)c1ccc(F)cc1 | / | / | -19 | /
Cc1cccc(-n2ncc3c(NCc4cccnc4)ncnc32)c1 | 0 | / | / | /
Cc1nc2ccccc2nc(=O)c1NNc1ccccc1 | 14 | 6.4* | 4 | ?
COc1ccc(C2(O)CCN(C(=O)Cc3cccnc3)CC2)cc1 | / | -1 | / | /
CCCc1[nH]nc2c1C(c1cccc(OC)c1)C(C#N)=C(N)O2 (centres undefined) | / | 0.033 | -3 | /
COc1ccc(C(C)=O)cc1CN1C(=O)NC2(CCCCC2)C1=O | / | 2* | / | 0.082
COc1ccc(C)cc1NCC(=O)Nc1ccc(C(C)(C)C)cc1 | 20 | / | -4 | /
CCCCCOc1ccc(C(O)C(CN2CCOCC2)c2ccccc2)cc1 (centres undefined) | / | / | -7 | /
O=C(O)CC(Cc1ccc(Br)cc1)C(=O)Nc1ccccc1 (centres undefined) | / | / | 1 | /
CCOC(=O)c1nc(C)sc1-c1ccnn1S(=O)(=O)c1ccc(C)cc1 | 18 | / | 18 | /
Cc1ccc(N2/C(=N/c3nc(C)cc(C)n3)NC(=O)CC2C(=O)O)cc1 (centres undefined) | / | 0.0097 | / | /
CCN(CC)CCNC(=O)CNC(=S)N(CCCN1CCOCC1)Cc1cccs1 | 17 | 0.58 | 3 | /
COc1cccc(NC(=S)N(CCCN2CCC(C)CC2)Cc2cccs2)c1 | -8 | -3.4* | -20 | 0.061*
CN(C)S(=O)(=O)c1cccc(NC(=S)NCCCn2ccnc2)c1 | 14 | -0.28 | 15 | /
Cn1cc(/C=C2\SC(=S)N(NC(=O)c3ccccc3)C2=O)c2ccccc21 | 13 | -3* | -23 | 0.058*
Cc1cccc(NC(=O)c2nc[nH]c2C(=O)N(C)Cc2ccccc2)c1 | / | / | 13 | /
CN(C)c1ccc(-c2nnc(-c3ccccc3F)o2)cc1 | / | / | 17 | /
CN(c1ccccc1)S(=O)(=O)c1cccc(NC(=O)c2ccc3ncsc3c2)c1 | 10 | / | 7 | 0.067*
O=C(Cc1ccccc1)NCc1cccnc1 | 16 | 0.37 | -13 | /
SMILES | Biofilm kill mix | ROMK mod | Pf gametocyte | ROMK hit retest
FC(F)(F)c1cccc(NC(=S)NCCN2CCOCC2)c1 | 0 | / | -11 | /
CSc1ccccc1OC1CCN(Cc2ccccc2)CC1 | 5 | -0.57 | -14 | /
N#CC(c1nc2ccccc2nc1N1CCCC1)S(=O)(=O)c1ccccc1 (centres undefined) | / | -1.4 | / | /
O=C(NCc1ccccc1)N1CCC(n2cnc3cc(F)ccc32)CC1 | / | / | / | 0.069*
COc1ccc(NC(=O)CN(c2ccc(OC)cc2)S(=O)(=O)c2ccc(OC)c(OC)c2)cc1 | / | / | 8 | /
CN(C)CCNC(=O)CNC(=S)N(CCCN1CCOCC1)Cc1cccs1 | 17 | -8.5* | -11 | 0.079
